Most compounds without a hit are left out; they make up all but 1.5% or so of the library.
CCR6 antag: antagonists of human CCR6 receptor. P51684. CHO-K1 CCR6 PathHunter beta-arrestin, luminescence, CCL20-stimulated. hit rate 0.49% among 340,000. inhibition, % at 20 µM. AID 493098;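 active = compounds whose inhibition of the agonist-driven luminescence signal at 20 µM reaches about 50%, limit read from the data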;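 note: cells stimulated with CCL20 at 14 nM final; plate controls were DMSO with CCL20 for no effect and DMSO without agonist for full effect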
APJ antag: blocks the human apelin receptor APJ; CHO-K1 APJ beta-arrestin complementation, luminescence; inhibition, % at 20 µM; hit rate 0.32% among 330,000;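 active = inhibition above about 40% at 20 µM, limit read from the data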;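 note: cells challenged with 10 nM apelin-13 agonist together with compound; plate controls were apelin-13 plus DMSO wells for no effect and DMSO wells lacking apelin-13 for full effect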
Target sequence (P35414 whole entry, looked up): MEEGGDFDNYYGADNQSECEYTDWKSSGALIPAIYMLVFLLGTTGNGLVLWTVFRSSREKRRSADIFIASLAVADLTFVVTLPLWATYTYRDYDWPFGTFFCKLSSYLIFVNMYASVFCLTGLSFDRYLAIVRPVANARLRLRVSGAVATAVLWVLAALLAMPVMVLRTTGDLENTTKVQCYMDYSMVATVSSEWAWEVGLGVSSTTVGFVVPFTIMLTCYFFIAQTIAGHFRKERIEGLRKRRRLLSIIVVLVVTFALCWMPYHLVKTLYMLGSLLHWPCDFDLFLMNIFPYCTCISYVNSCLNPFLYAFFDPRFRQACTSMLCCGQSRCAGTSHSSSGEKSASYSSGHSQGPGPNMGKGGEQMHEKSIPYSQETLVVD
CXCR6 inh: CXCR6 (human) receptor inhibition | inhibition, % at 20 µM | CHO-K1 PathHunter CXCR6 beta-arrestin, luminescence | O00574 | hit rate 0.36% among 360,000; in the data active = inhibition above about 34%, passing the limit was not always enough;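 note: antagonist mode with CXCL16 agonist at 10 nM final; 0% = 10 nM CXCL16 with DMSO and 100% = unstimulated wells without agonist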
APJ agonist: activates the human apelin receptor APJ | activation, % at 20 µM | hit rate 0.11% among 330,000 | CHO-K1 APJ PathHunter beta-arrestin, luminescence; 0% DMSO wells, 100% apelin | AID 2520 | P35414;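 active = activation more than six SD over the plate average, tested at 20 µM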;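 note: 0% = DMSO alone and 100% = apelin-13 at 10 nM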
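Assay system: engineered CHO-K1 APJ arrestin reporter cells; Amount: 1000 CHO-K1 reporter cells seeded per well; Dosing: one dose, 20 µM compound, 1% DMSO; Times: compound stimulation 90 min at 25 °C, detection 60 min; Measured by: luminescent beta-gal fragment complementation, chemiluminescent substrate; Read-out: APJ–arrestin association signal; Controls: DMSO vs Apelin-13 10 nM.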
EBI2 antag: blocks human EBI2 receptor beta-arrestin signaling. P32249. EBI2 beta-arrestin recruitment, luminescence, 7a,25-OHC stimulated. inhibition, % at 5 µM. hit rate 0.81% among 360,000; in the data active = inhibition above about 38%;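 note: enzyme fragment complementation signal reports receptor beta-arrestin coupling in cells; 0% = agonist plus DMSO wells and 100% = wells without agonist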
An asterisk follows results filed as active.

Results for C#CCOCCOCCOCCNc1nc(N2CCN(C(=O)CCCCCCCCCCNC(=O)[C@H]([C@@H](C)CC)n3cc(CCCCN=C(N)N)nn3)CC2)nc(N2CCN(C(=O)CCCCCCCCCCNC(=O)[C@H]([C@@H](C)CC)n3cc(CCCCN=C(N)N)nn3)CC2)n1 ?
APJ antag: 26.6; APJ agonist: 70.8*

What do the screens show for `CCOc1ccccc1OCCCC(=O)N1CCN(S(=O)(=O)c2cccc(F)c2)CC1`?
CCR6 antag: 2.9; APJ antag: 0.7; CXCR6 inh: -1.5; APJ agonist: -2.3; EBI2 antag: -3.8

Results for COc1cc(/C=C2\SC(=S)N(c3cccnc3)C2=O)ccc1O ?
CCR6 antag: 74.8*; APJ antag: 52.8*; CXCR6 inh: 65.4*; APJ agonist: -8.9; EBI2 antag: 5.9

Results for Cc1ccc(SCC(=O)OC(C)C(=O)NCc2ccccc2)cc1C (stereo unspecified) ?
CCR6 antag: 10.5; APJ antag: -24.2; CXCR6 inh: -0.1; APJ agonist: 4.6; EBI2 antag: 17.0

How did O=C(ONc1ccc(N=NC(=O)c2ccccc2O)cc1)c1ccccc1 do in these assays?
CCR6 antag: 56.3*; APJ antag: 34.2; CXCR6 inh: 33.8; APJ agonist: -6.5; EBI2 antag: 6.7

Results for O=C(NC(=S)Nc1ccccc1Cl)c1cncc(C#Cc2ccccc2)c1 ?
CCR6 antag: 46.0; APJ antag: 29.0; CXCR6 inh: 30.8; APJ agonist: -3.1; EBI2 antag: 15.4

How did O=C1CCN(Cc2ccccc2)CCN1[C@H](CO)Cc1ccccc1 do in these assays?
CCR6 antag: 1.8; APJ antag: 7.3; CXCR6 inh: 2.1; APJ agonist: 2.0; EBI2 antag: 3.6

What do the screens show for `CN(C)c1ccc(C=c2c3ccccc3n3c2cc(-c2ccccc2)[n+]3C)cc1`?
CCR6 antag: 62.2*; CXCR6 inh: 52.1*; EBI2 antag: 11.7

Results for Cc1cc(C)cc(N(C(C)C(=O)N2CCCC2)S(C)(=O)=O)c1 (stereo unspecified) ?
CCR6 antag: 7.2; APJ antag: 10.1; CXCR6 inh: -2.7; APJ agonist: -2.1; EBI2 antag: -12.7

What do the screens show for `C=CCOc1ccccc1C(=O)/C=C1/C(=O)Nc2ccccc21`?
CCR6 antag: 45.2; APJ antag: 18.0; CXCR6 inh: 11.8; APJ agonist: 3.5; EBI2 antag: 53.2*

How did N#CC(C#N)=C1C=CC=CN1/C(=C\c1ccco1)C(=O)c1ccc(Cl)cc1 do in these assays?
CCR6 antag: 116.9*; CXCR6 inh: 102.9*; EBI2 antag: 73.6*

What do the screens show for `CCOc1ccc(/C=C/C2=NNC(=O)CC2)cc1`?
CCR6 antag: 13.4; APJ antag: -9.1; CXCR6 inh: -6.1; APJ agonist: -0.7; EBI2 antag: -9.9

How did Cc1nn(-c2ccccn2)c2c1C(c1ccccc1Cl)C1=C(N2)c2ccccc2C1=O (stereo unspecified) do in these assays?
CCR6 antag: 78.8*; APJ antag: 19.0; CXCR6 inh: 25.9; APJ agonist: -2.4; EBI2 antag: -3.7

What do the screens show for `CC(C)C(OC(=O)C1=Cc2ccccc2OC1)C(=O)NCC1CCCO1` (stereo unspecified)?
CCR6 antag: 7.8; CXCR6 inh: 2.4; EBI2 antag: 0.6

Results for Cc1n[nH]c(C)c1Sc1ccccc1N=Cc1cc(Cl)cc([N+](=O)[O-])c1O ?
CCR6 antag: 44.5; APJ antag: 22.8; CXCR6 inh: 54.8*; APJ agonist: -1.7; EBI2 antag: 13.6

Results for Cc1ccc(/C=C2\SC(=S)N(c3cccnc3)C2=O)cc1 ?
CCR6 antag: 3.2; APJ antag: -15.1; CXCR6 inh: -2.0; APJ agonist: -1.3; EBI2 antag: 1.1

Results for Cc1ccc(S(=O)(=O)/N=C2/C=C(Sc3ncn[nH]3)C(=O)c3ccccc32)cc1 ?
CCR6 antag: 92.2*; CXCR6 inh: 81.2*; EBI2 antag: -0.1

What do the screens show for `C=CC[C@]12CCc3ccccc3C1N(c1ccc(C(=O)OCC)cc1)C2=O` (stereo partly specified)?
CCR6 antag: 28.2; APJ antag: 11.3; CXCR6 inh: 14.4; APJ agonist: 0.2; EBI2 antag: 17.3

What do the screens show for `COc1cc(/C=C/C(=O)NC(=O)c2ccccc2O)ccc1O`?
CCR6 antag: 19.0; APJ antag: 19.1; CXCR6 inh: -0.4; APJ agonist: -10.7; EBI2 antag: 11.7

What do the screens show for `OC(c1cc(Cl)cc(Cl)c1)c1ncc(-c2ccccc2F)[nH]1` (stereo unspecified)?
CXCR6 inh: -8.6; EBI2 antag: 4.9

What do the screens show for `Cc1[nH]n(-c2ccccc2)c(=O)c1/C=N/N1C(=O)c2ccc3c4c(ccc(c24)C1=O)CC3`?
APJ antag: -11.6; CXCR6 inh: 38.4*; APJ agonist: 2.9; EBI2 antag: 2.4

Results for Cc1cnc(CNC(=O)c2ccc3oc(Cc4ccc(Cl)cc4)nc3c2)cn1 ?
CCR6 antag: 9.5; APJ antag: -28.0; CXCR6 inh: 5.6; APJ agonist: -5.8; EBI2 antag: 1.0

What do the screens show for `CC(CCc1ccccc1)NC(=O)COC(=O)c1ccc(S(C)(=O)=O)c([N+](=O)[O-])c1` (stereo unspecified)?
CCR6 antag: 50.3*; APJ antag: 5.0; CXCR6 inh: 31.4; APJ agonist: 7.1; EBI2 antag: 9.6

Results for CC(C)(C(=O)N1CCC1(C)C(=O)NS(=O)(=O)c1ccc(Cl)s1)c1ccccc1 (stereo unspecified) ?
CXCR6 inh: 4.0; EBI2 antag: 6.1

Results for O=C(OCC(=O)N1CCN(c2ccccc2)CC1)c1cc(F)c(F)cc1Cl ?
CXCR6 inh: -10.4; EBI2 antag: -3.6

Results for C=CCSc1nc2ccccc2n1C(=O)/C=C/c1cc(OC)c(OC)c(OC)c1 ?
CCR6 antag: 39.2; APJ antag: 12.2; CXCR6 inh: 25.2; APJ agonist: -2.3; EBI2 antag: 56.5*

Results for COc1ccc(-c2c3c(nc4sc5c(=O)[nH]c(C)nc5c24)CCC3)cc1 ?
CCR6 antag: -3.6; APJ antag: 6.0; CXCR6 inh: 5.4; APJ agonist: -1.8; EBI2 antag: 3.5

What do the screens show for `O=C1Nc2ccccc2/C1=C/c1cnc(-c2ccccc2)[nH]1`?
CCR6 antag: -7.1; APJ antag: -10.0; CXCR6 inh: -4.8; APJ agonist: 1.4; EBI2 antag: 9.5

Results for COc1ccccc1CC(=O)N1CCN(C(=O)c2ccco2)CC1 ?
CCR6 antag: -22.5; APJ antag: 14.9; CXCR6 inh: 14.2; APJ agonist: -4.9; EBI2 antag: 13.4

How did COc1ccc(/C=C/C2=NNC(=O)CC2)cc1 do in these assays?
CCR6 antag: 76.6*; APJ antag: -30.6; CXCR6 inh: 3.1; APJ agonist: -1.7; EBI2 antag: 4.1

Results for Cc1cccc(OCc2nnc(SCC(=O)N3c4ccccc4Sc4ccc(Cl)cc43)o2)c1 ?
CCR6 antag: 7.3; APJ antag: -3.5; CXCR6 inh: 8.3; APJ agonist: -0.3; EBI2 antag: 23.5

Results for Nc1nc(-c2ccccc2)c(N=Nc2cccc3ccccc23)s1 ?
CCR6 antag: 54.6*; APJ antag: 39.1; CXCR6 inh: 42.8*; APJ agonist: -9.1; EBI2 antag: 11.1

How did CCOC(=O)Cn1c(=NC(=O)C2COc3ccccc3O2)sc2cc(S(N)(=O)=O)ccc21 (stereo unspecified) do in these assays?
CCR6 antag: 7.8; APJ antag: 5.1; CXCR6 inh: 9.5; APJ agonist: 0.8; EBI2 antag: -0.5

What do the screens show for `Cc1cc(/C=N/n2c(COc3ccccc3)nc3ccccc3c2=O)c(O)c([N+](=O)[O-])c1`?
CCR6 antag: 32.0; APJ antag: 11.2; CXCR6 inh: 14.7; APJ agonist: -4.2; EBI2 antag: 45.0*

Bioassay records as filed in PubChem.
